Measured values from ChEMBL document CHEMBL4043170, “1-Acetyl-5-phenyl-1H-pyrrol-3-ylacetate: An aldose reductase inhibitor for the treatment of diabetic nephropathy” (Bioorg Med Chem Lett, 2017).
Calls of active or inactive are those of the source. No cut-off for these calls is given here.

Experiments:
Rattus norvegicus [1] = experiment: Antidiabetic activity in STZ-induced diabetic nephropathy Wistar rat model assessed as reduction in urinary microalbumin level at 40 to 160 mg/kg administered daily for 8 weeks measured up to 8 weeks by ELISA; format: functional, organism-based
Summary of the method: (§1)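 Male Wistar rats (300±50 g), adapted under specific pathogen-free conditions with free access to food and water. STZ diabetic nephropathy counted if blood glucose ≥13.88 mM with raised urinary microalbumin. Groups: saline, untreated DN, 40, 80 or 160 mg/kg, and reference inhibitor 100 mg/kg. Dosed daily for eight weeks. Urine and blood sampled at weeks 2, 4, 6 and 8. Mean ± SD, n = 8.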

[2] = biological target: Aldo-keto reductase family 1 member B1 (Rattus norvegicus, UniProt P07943); experiment: Inhibition of AR in Sprague-Dawley rat lens using DL-glyceraldehyde as substrate by spectrophotometric analysis
Summary of the method: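 Inhibition is expressed relative to uninhibited enzyme activity, set as 100%. For the kinetic study, DL-glyceraldehyde was used at 0.083, 0.125, 0.25 and 1.0 mM. […] Results were analysed by Lineweaver-Burk double-reciprocal plots of 1/V against 1/S.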

[3] = biological target: Aldo-keto reductase family 1 member B1 (Homo sapiens) (UniProt P15121); experiment: Uncompetitive inhibition of recombinant human AR at 60 to 140 nM in presence of various concentrations of DL-glyceraldehyde by Lineweaver-Burk plot analysis
HBZY-1 [4] = experiment: Cytoprotective activity against HG-induced cell death in rat HBZY-1 cells at 0.3 to 0.9 uM after 24 to 96 hrs by MTT assay; format: functional, cell-based
HBZY-1 [5] = experiment: Cytoprotective activity against HG-induced cell death in rat HBZY-1 cells at 0.9 uM after 24 to 96 hrs by MTT assay; format: functional, cell-based
HBZY-1 [6] = experiment: Cytoprotective activity against HG-induced cell death in rat HBZY-1 cells assessed as […] at 0.3 uM by Annexin V-FITC/propidium iodide staining-based flow cytometric analysis (reference value: 2.83); format: functional
HBZY-1 [7] = experiment: Cytoprotective activity against HG-induced cell death in rat HBZY-1 cells assessed as […] at 0.6 uM by Annexin V-FITC/propidium iodide staining-based flow cytometric analysis (reference value: 2.83); format: functional
HBZY-1 [8] = experiment: Cytoprotective activity against HG-induced cell death in rat HBZY-1 cells assessed as […] at 0.9 uM by Annexin V-FITC/propidium iodide staining-based flow cytometric analysis (reference value: 2.83); format: functional
HBZY-1 [9] = experiment: Cytoprotective activity against HG-induced cell death in rat HBZY-1 cells assessed as […] by measuring early apoptotic cells at 0.3 uM by Annexin V-FITC/propidium iodide staining-based flow cytometric analysis (reference value: 8.13%); format: functional
HBZY-1 [10] = experiment: Cytoprotective activity against HG-induced cell death in rat HBZY-1 cells assessed as […] by measuring late apoptotic cells at 0.3 uM by Annexin V-FITC/propidium iodide staining-based flow cytometric analysis (reference value: 18.81%); format: functional
HBZY-1 [11] = experiment: Cytoprotective activity against HG-induced cell death in rat HBZY-1 cells assessed as […] by measuring early apoptotic cells at 0.6 uM by Annexin V-FITC/propidium iodide staining-based flow cytometric analysis (reference value: 8.13%); format: functional
HBZY-1 [12] = experiment: Cytoprotective activity against HG-induced cell death in rat HBZY-1 cells assessed as increase in apoptosis by measuring late apoptotic cells at 0.6 uM by Annexin V-FITC/propidium iodide staining-based flow cytometric analysis (reference value: 18.81%); format: functional
HBZY-1 [13] = experiment: Cytoprotective activity against HG-induced cell death in rat HBZY-1 cells assessed as […] by measuring early apoptotic cells at 0.9 uM by Annexin V-FITC/propidium iodide staining-based flow cytometric analysis (reference value: 8.13%); format: functional
HBZY-1 [14] = experiment: Cytoprotective activity against HG-induced cell death in rat HBZY-1 cells assessed as increase in apoptosis by measuring late apoptotic cells at 0.9 uM by Annexin V-FITC/propidium iodide staining-based flow cytometric analysis (reference value: 18.81%); format: functional
HBZY-1 [15] = experiment: Cytoprotective activity against HG-induced cell death in rat HBZY-1 cells assessed as […] at 0.3 to 0.9 uM by Hoechst staining-based analysis; format: functional
Summary of the method: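 HBZY-1 rat mesangial cells grown in low-glucose DMEM (5.56 mM) with 10% FBS at 37°C and 5% CO2. Pretreated, then exposed to 33 mM glucose. 1×10^4 cells seeded per well, fixed in 70% ethanol for 20 min at room temperature, and stained with Hoechst for 5 min. Imaged by fluorescence microscopy at 400×.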

Rattus norvegicus [16] = experiment: Antidiabetic activity in STZ-induced diabetic nephropathy Wistar rat model assessed as reduction in blood glucose level at 40 to 160 mg/kg administered daily for 8 weeks measured up to 8 weeks by ELISA; format: functional, organism-based; summary of the method: as §1
Rattus norvegicus [17] = experiment: Antidiabetic activity in STZ-induced diabetic nephropathy Wistar rat model assessed as increase in total antioxidant capacity at 40 to 160 mg/kg administered daily for 8 weeks measured up to 8 weeks by ELISA; format: functional, organism-based; summary of the method: as §1
Rattus norvegicus [18] = experiment: Antidiabetic activity in STZ-induced diabetic nephropathy Wistar rat model assessed as increase in total superoxide dismutase level at 40 to 160 mg/kg administered daily for 8 weeks measured up to 8 weeks by ELISA; format: functional, organism-based; summary of the method: as §1
Rattus norvegicus [19] = experiment: Antidiabetic activity in STZ-induced diabetic nephropathy Wistar rat model assessed as increase in catalase level at 40 to 160 mg/kg administered daily for 8 weeks measured up to 8 weeks by ELISA; format: functional, organism-based; summary of the method: as §1
Rattus norvegicus [20] = experiment: Antidiabetic activity in STZ-induced diabetic nephropathy Wistar rat model assessed as increase in glutathione level at 40 to 160 mg/kg administered daily for 8 weeks measured up to 8 weeks by ELISA; format: functional, organism-based; summary of the method: as §1
Rattus norvegicus [21] = experiment: Protection against […] in Wistar rat model assessed as reduction in glomerular mesangial hyperplasia at 40 to 160 mg/kg administered daily for 8 weeks measured after 8 weeks by hematoxylin/eosin dye-based analysis; format: functional, organism-based; summary of the method: as §1
HBZY-1 [22] = experiment: Downregulation of collagen 4 levels in rat HBZY-1 cells at 0.3 to 0.9 uM by Western blot analysis; format: functional, cell-based
HBZY-1 [23] = experiment: Downregulation of laminin levels in rat HBZY-1 cells at 0.3 to 0.9 uM by Western blot analysis; format: functional, cell-based
Rattus norvegicus [24] = experiment: Antidiabetic activity in STZ-induced diabetic nephropathy Wistar rat model assessed as decrease in laminin level at 40 to 160 mg/kg administered daily for 8 weeks measured up to 8 weeks by ELISA
Rattus norvegicus [25] = experiment: Antidiabetic activity in STZ-induced diabetic nephropathy Wistar rat model assessed as decrease in collagen 4 level at 40 to 160 mg/kg administered daily for 8 weeks measured up to 8 weeks by ELISA
HBZY-1 [26] = experiment: Cytoprotective activity against HG-induced cell death in rat HBZY-1 cells assessed as […] by measuring early apoptotic cells at 10 uM by Annexin V-FITC/propidium iodide staining-based flow cytometric analysis (reference value: 8.13%); format: functional
HBZY-1 [27] = experiment: Cytoprotective activity against HG-induced cell death in rat HBZY-1 cells assessed as increase in apoptosis by measuring late apoptotic cells at 10 uM by Annexin V-FITC/propidium iodide staining-based flow cytometric analysis (reference value: 18.18%); format: functional

## CC(=O)Oc1cc(-c2ccccc2)n(C(C)=O)c1
Rattus norvegicus [1]
  Activity: Active
[2]
  IC50: 22.3 nM
[3]
  inhibition: Active
HBZY-1 [4]
  Activity: Active
HBZY-1 [5]
  Activity: Active
HBZY-1 [6]
  fold change (FC): 2.29
HBZY-1 [7]
  fold change (FC): 2.07
HBZY-1 [8]
  fold change (FC): 1.93
HBZY-1 [9]
  Activity: 8.18%
HBZY-1 [10]
  Activity: 13.67%
HBZY-1 [11]
  Activity: 5.66%
HBZY-1 [12]
  Activity: 10.31%
HBZY-1 [13]
  Activity: 9.97%
HBZY-1 [14]
  Activity: 8.45%
HBZY-1 [15]
  Activity: Active
Rattus norvegicus [16]
  Activity: Active
Rattus norvegicus [17]
  Activity: Active
Rattus norvegicus [18]
  Activity: Active
Rattus norvegicus [19]
  Activity: Active
Rattus norvegicus [20]
  Activity: Active
Rattus norvegicus [21]
  Activity: Active
HBZY-1 [22]
  Activity: Active
HBZY-1 [23]
  Activity: Active
Rattus norvegicus [24]
  Activity: Active
Rattus norvegicus [25]
  Activity: Active

## CC(/C=C1\SC(=S)N(CC(=O)O)C1=O)=C\c1ccccc1
HBZY-1 [8]
  fold change (FC): 1.81
HBZY-1 [22]
  Activity: Active
HBZY-1 [23]
  Activity: Active
HBZY-1 [26]
  Activity: 8.98%
HBZY-1 [27]
  Activity: 8.31%
